# Reference: ChEMBL document CHEMBL1158067, “Phenolic glycosides with antioxidant activity from the stem bark of Populus davidiana” (J Nat Prod, 2006)
# Test: ABTS radical scavenging activity assessed as Trolox equivalent antioxidant capacity index
# Assay type: physicochemical
# In short: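 ABTS radical cation generated from 7 mM ABTS in water plus potassium persulfate (final 2.45 mM), held in the dark at room temperature for 16 h, then diluted with water to A734 0.700 ± 0.020. Diluted radical mixed with compound or Trolox standard in MeOH (final 0–20 µM), kept at ambient temperature. A734 read exactly 6 min after mixing, solvent blanks included. Compounds were dosed to give 10–80% inhibition. Percent absorbance decrease was plotted against concentration and referenced to Trolox.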
row,Activity,Compound
1,0.12,O=C(O[C@H]1[C@H](Oc2ccccc2COC(=O)C2(O)C=CCCC2=O)O[C@H](CO)[C@@H](O)[C@@H]1O)c1ccccc1 (some centres not stated) [TREMULACIN]
2,1.67,O=C(/C=C/c1ccc(O)c(O)c1)OCc1ccccc1O[C@@H]1O[C@H](CO)[C@@H](O)[C@H](O)[C@H]1O [POPULOSIDE]
3,0.21,OCc1ccccc1O[C@@H]1O[C@H](CO)[C@@H](O)[C@H](O)[C@H]1O [SALICIN]
4,0.24,O=C(O[C@H]1[C@H](Oc2ccccc2CO)O[C@H](CO)[C@@H](O)[C@@H]1O)c1ccccc1 [TREMULDIN]
5,2.07,O=C(/C=C/c1ccc(O)cc1)OCc1cc(O)ccc1O[C@@H]1O[C@H](CO)[C@@H](O)[C@H](O)[C@H]1O [POPULOSIDE A]

# More lines, now with the values behind:
row,Compound,Activity
1,COc1cc(/C=C/C(=O)OCc2ccccc2O[C@@H]2O[C@H](CO)[C@@H](O)[C@H](O)[C@H]2O)ccc1O [POPULOSIDE C],1.55
2,O=C(O)/C=C/c1ccc(O)c(O)c1 [CAFFEIC ACID],1.98
3,O=C(/C=C/c1ccc(O)cc1)O[C@H]1[C@H](OC2CCCCC2O)O[C@H](CO)[C@@H](O)[C@@H]1O (some centres not stated) [GRANDIDENTATIN],1.27
4,Cc1cc(C(C)(C)C)c(O)c(C(C)(C)C)c1 [BUTYLATED HYDROXYTOLUENE],0.8
5,O=C(/C=C/c1ccc(O)cc1)OCc1ccccc1O[C@@H]1O[C@H](CO)[C@@H](O)[C@H](O)[C@H]1O [POPULOSIDE B],1.13
6,O=C(/C=C/c1ccc(O)cc1)O[C@@H]1O[C@H](CO)[C@@H](O)[C@H](O)[C@H]1O,0.78
7,O=C(OCc1cc(O)ccc1O[C@@H]1O[C@H](CO)[C@@H](O)[C@H](O)[C@H]1O)c1ccccc1 [SALIREPOSIDE],1.01
